Holding throughout (format): functional
Experiment [1] relates to Mus musculus. In words: Evaluated for catalepsy activity in mice and percentage immobility was determined at a concentration of 3 mg/kg. Summed up: (§1)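 Mice, single tail-vein injection (0.1 mL/10 g) in ethanol/emulphor/saline (1:1:18). Catalepsy scored by ring test as % immobility, per previously reported methods. Vehicle and Δ9-THC positive-control groups run in each daily experiment. Mean ± SEM; ANOVA with Dunnett's t test versus control, p < 0.05 two-tailed.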

Experiment [2] concerns Mus musculus. The experiment is described as follows: Tail-flick latency was determined at a concentration of 0 mg/Kg. The method in brief:
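Antinociception in mice by tail-flick latency (s), per previously reported methods, after tail-vein injection (0.1 mL/10 g) in ethanol/emulphor/saline (1:1:18). Vehicle and Δ9-THC controls run daily. Mean ± SEM; ANOVA with Dunnett's t test, p < 0.05 two-tailed.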

Experiment [3] relates to Mus musculus. The experiment is described as follows: Evaluated for reduction in spontaneous locomotor activity in mice, at a dose of 0 mg/Kg. Summed up:
(§2)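 Tail-vein injection in mice (0.1 mL/10 g; ethanol/emulphor/saline 1:1:18). Spontaneous locomotor activity counted as counts/10 min, per previously reported methods. Daily vehicle and Δ9-THC positive controls. Mean ± SEM; ANOVA with Dunnett's t test, p < 0.05 two-tailed.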

The test system of experiment [4] is Mus musculus. In words: Tail-flick latency was determined at a concentration of 3 mg/kg. The method in brief:
(§3)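 Mice, drug suspended in ethanol/emulphor/saline (1:1:18) and given by tail-vein injection (0.1 mL/10 g). Antinociception measured as tail-flick latency (s). Vehicle and Δ9-THC positive controls run in each daily experiment. Data given as mean ± SEM. ANOVA with Dunnett's t test against control, p < 0.05 (two-tailed).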

Experiment [5] concerns Mus musculus. The experiment is described as follows: Evaluated for reduction in spontaneous locomotor activity in mice at a dose of 3 mg/Kg. Summed up: as §2
The test system of experiment [6] is Mus musculus. In words: Evaluated for hypothermic activity in mice at a dose of 3 mg/kg. Summed up: (§4)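 Mice dosed by tail-vein injection (0.1 mL/10 g) in ethanol/emulphor/saline (1:1:18). Body temperature change (°C) measured by previously reported methods. Vehicle and Δ9-THC positive controls run each day. Mean ± SEM; ANOVA with Dunnett's t test versus control, p < 0.05 two-tailed.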

In experiment [7] the test system is Mus musculus. The experiment is described as follows: Evaluated for hypothermic activity in mice at a dose of 0 mg/Kg. Summed up: as §4
Experiment [8] concerns Mus musculus. The experiment is described as follows: Evaluated for catalepsy activity in mice and percentage immobility was determined at a concentration of 0 mg/Kg. The method in brief: as §1
Experiment [9] concerns Mus musculus. The experiment is described as follows: Tail-flick latency was determined at a concentration of 0 mg/Kg administered intraventricularly. The method in brief: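 Tail-flick latency (s) in mice after intraventricular injection (5 μL) of ethanol/emulphor/saline (1:1:18) vehicle, measured by previously reported methods. Mean ± SEM; ANOVA with Dunnett's t test, p < 0.05 two-tailed.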

The test system of experiment [10] is Mus musculus. In words: Evaluated for hypothermic activity in mice at a dose of 150 mg/Kg administered intraventricularly. Summed up: (§5)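 Intraventricular injection in mice, 5 μL volume, in ethanol/emulphor/saline (1:1:18) vehicle. Change in body temperature (°C) recorded by previously reported methods, with vehicle and Δ9-THC controls. Mean ± SEM; ANOVA with Dunnett's t test versus control, p < 0.05 two-tailed.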

Experiment [11] relates to Mus musculus. The experiment is described as follows: Evaluated for reduction in spontaneous locomotor activity in mice, at a dose of 0 mg/Kg administered intraventricularly. The method in brief: (§6)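 Mice given intraventricular injection of 5 μL in ethanol/emulphor/saline (1:1:18). Spontaneous locomotor activity recorded as counts/10 min by previously reported methods, alongside vehicle and Δ9-THC controls. Mean ± SEM; ANOVA with Dunnett's t test, p < 0.05 two-tailed.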

The subject of experiment [12] is Mus musculus. In words: Evaluated for hypothermic activity in mice at a dose of 100 mg/Kg administered intraventricularly. Summed up:
as §5

The subject of experiment [13] is Mus musculus. The experiment is described as follows: Evaluated for reduction in spontaneous locomotor activity in mice at a dose of 100 mg/Kg administered intraventricularly. Summed up:
as §6

In experiment [14] the test system is Mus musculus. The experiment is described as follows: Evaluated for hypothermic activity in mice at a dose of 0 mg/Kg administered intraventricularly. The method in brief: as §5
Experiment [15] concerns Mus musculus. The experiment is described as follows: Evaluated for reduction in spontaneous locomotor activity in mice at a dose of 150 mg/Kg administered intraventricularly. The method in brief:
as §6

Experiment [16] relates to Mus musculus. In words: Tail-flick latency was determined at a concentration of 5 mg/Kg. Summed up:
as §3

Experiment [17] concerns Mus musculus. In words: Tail-flick latency was determined at a concentration of 3 mg/Kg. The method in brief: as §3
The subject of experiment [18] is Mus musculus. In words: Evaluated for catalepsy activity in mice and percentage immobility was determined at a concentration of 5 mg/kg. The method in brief:
as §1

The subject of experiment [19] is Mus musculus. In words: Evaluated for reduction in spontaneous locomotor activity in mice at a dose of 5 mg/Kg. Summed up:
as §2

Experiment [20] deals with Mus musculus. In words: Tail-flick latency was determined at a concentration of 6 mg/kg. The method in brief: as §3
In experiment [21] the test system is Mus musculus. In words: Evaluated for hypothermic activity in mice at a dose of 6 mg/kg. The method in brief: as §4
Experiment [22] relates to Mus musculus. The experiment is described as follows: Evaluated for reduction in spontaneous locomotor activity in mice at a dose of 6 mg/Kg. The method in brief:
as §2

For experiment [23], the system named is Mus musculus. The experiment is described as follows: Evaluated for catalepsy activity in mice and percentage immobility was determined at a concentration of 3 mg/Kg. The method in brief:
as §1

Experiment [24] deals with Mus musculus. The experiment is described as follows: Evaluated for hypothermic activity in mice at a dose of 5 mg/Kg. Summed up:
as §4

Experiment [25] has as its system Mus musculus. In words: Tail-flick latency was determined at a concentration of 10 mg/Kg. The method in brief: as §3
Experiment [26] has as its system Mus musculus. The experiment is described as follows: Evaluated for hypothermic activity in mice at a dose of 10 mg/Kg. The method in brief:
as §4

Experiment [27] deals with Mus musculus. The experiment is described as follows: Evaluated for reduction in spontaneous locomotor activity in mice at a dose of 10 mg/Kg. The method in brief: as §2
Experiment [28] has as its system Mus musculus. The experiment is described as follows: Evaluated for catalepsy activity in mice and percentage immobility was determined at a concentration of 50 mg/Kg. Summed up:
as §1

In experiment [29] the test system is Mus musculus. In words: Evaluated for hypothermic activity in mice at a dose of 50 mg/Kg. The method in brief:
as §4

The test system of experiment [30] is Mus musculus. The experiment is described as follows: Tail-flick latency was determined at a concentration of 50 mg/Kg. The method in brief:
as §3

Experiment [31] relates to Mus musculus. The experiment is described as follows: Evaluated for reduction in spontaneous locomotor activity in mice at a dose of 50 mg/Kg. Summed up:
as §2

The test system of experiment [32] is Mus musculus. In words: Evaluated for catalepsy activity in mice and percentage immobility was determined at a concentration of 5 mg/Kg. Summed up:
as §1

In experiment [33] the test system is Mus musculus. The experiment is described as follows: Evaluated for hypothermic activity in mice at a dose of 3 mg/Kg. The method in brief:
as §4

Regarding `C=C(CNCC)[C@@H]1CCC(C)=CC1c1c(O)cc(CCCCC)cc1O` (stereo partly specified), the Immobility stood at 7% in experiment [1] and 4% in experiment [8]. Moreover, the Tail flick latency in experiment [2] stood at 0.6 s; in experiment [4], 1 s. The Spont activity in experiment [3] is 53 Counts 10min-1; in experiment [5], under 27 Counts 10min-1. Also, the Temperature is under -2.1 °C in experiment [6] and -0.8 °C in experiment [7].

With `C=C(CN(CCCl)CCCl)[C@@H]1CCC(C)=CC1c1c(O)cc(CCCCC)cc1O` (stereo partly specified), in experiment [9], the Tail flick latency is -0.2 s. The figures for the Temperature in [10], in experiment [12] and in experiment [14] were under -3.8 °C, -1.8 °C and -1.1 °C, respectively. Besides, the Spont activity is given as 90 Counts 10min-1 in experiment [11], 81 Counts 10min-1 in experiment [13] and 75 Counts 10min-1 in experiment [15].

For `CCCCCc1cc(O)c2c(c1)OC(C)(CN)[C@@H]1CC=C(C)CC21` (stereo partly specified), the Tail flick latency in [2] is given as 0.6 s; in [16], under 1.9 s; in [17], 1.1 s; in experiment [20], 1.1 s. Besides, the Spont activity in [3] is reported as 68 Counts 10min-1; in [19] it was under 42 Counts 10min-1; in [5], under 43 Counts 10min-1; in experiment [22], under 25 Counts 10min-1. Besides, the figures for the Immobility in experiment [18], in [23] and in experiment [8] were 15%, 24% and 13%, respectively. Moreover, the Temperature was under -3 °C in experiment [21], -1.1 °C in experiment [6], -0.8 °C in experiment [7] and -0.7 °C in experiment [24].

In the case of `CCCCCc1cc(O)c2c(c1)OC(C)(C)[C@@H]1CC=C(CNCC)CC21.Cl` (stereo partly specified), the Tail flick latency in experiment [25] was under 2.6 s; in experiment [2], 0.5 s. Besides, the values for the Spont activity in [3] and in experiment [27] were 49 Counts 10min-1 and 54 Counts 10min-1, respectively. In addition, the Temperature is under -3.8 °C in [26] and -1.8 °C in experiment [7].

Take `CCCCCc1cc(OC(C)=O)c2c(c1)OC(C)(C)[C@@H]1CC=C(CN(CCCl)CCCl)CC21.Cl` (stereo partly specified): the Tail flick latency is given as 0.5 s in experiment [2] and 0.6 s in experiment [30]. Also, the Spont activity in experiment [3] amounted to 51 Counts 10min-1; in [31], 26 Counts 10min-1. Moreover, the Immobility in experiment [28] is on record as under 31%; in experiment [8], 4%. For the same compound, the Temperature was under -3.3 °C in [29] and -1.8 °C in experiment [7].

On to `CCCCCc1cc(O)c2c(c1)OC(C)(CNCC)[C@@H]1CC=C(C)CC21` (stereo partly specified), for which the Immobility was 20% in [1], 16% in experiment [32] and 13% in experiment [8]. The Tail flick latency in [2] is given as 1 s; in experiment [16] it was 2.2 s; in [17], under 2.8 s. The Spont activity in experiment [3] is 52 Counts 10min-1; in [19], 35 Counts 10min-1; in experiment [5], 35 Counts 10min-1. In addition, the values for the Temperature in [33], in experiment [7] and in experiment [24] were -1.5 °C, -0.9 °C and -0.7 °C, respectively.

(Values after ChEMBL document CHEMBL1124770, “Synthesis and pharmacological evaluation of amino, azido, and nitrogen mustard analogues of 10-substituted cannabidiol and 11- or 12-substituted delta 8-tetrahydrocannabinol” (1990).)
